Source: PubChem BioAssay
Inconclusive results are not listed.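 How the source made its calls, unless noted: active means inhibition over a set limit, the all-compound mean plus 3 SD, in both replicate runs; inconclusive means over that limit in just one replicate run; inactive means at or under that limit in both runs.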

Key:
[1] = S. cerevisiae growth inhibition in permissive medium (OD615), pilot counter-assay for S. cerevisiae lifespan shortening project, permissive growth control (AID 705;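 active means growth inhibition above 25% in both replicates, a cutoff set 3 SD above the mean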); conditions: OD615, 24 h, at 10 µM, stronger effect = higher value
How it was run: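 Material: engineered DeaD yeast; Compound: one dose 10 µM, DMSO 0.25% final; Detection: absorbance (optical density) at 615 nm; Buffer or medium: permissive raffinose/galactose medium; Timing: 24 h exposure, 30 °C.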

[2] = S. cerevisiae growth inhibition in restrictive medium, OD615, pilot screen, restrictive growth control, yeast lifespan reduction project (AID 706;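 active means growth inhibition above a set limit, 3 SD over mean compound inhibition, in both replicates, cut at about 43% in these data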;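 further: modified DeaD lifespan yeast strain shifted to restrictive glucose medium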); conditions: OD615, 48 h, at 10 µM, stronger effect = higher value
How it was run: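 Buffer or medium: restrictive glucose medium (CSMM-D); test system: modified S. cerevisiae; doses: single dose of 10 µM compound final, 0.25% DMSO; schedule: 48 h compound exposure at 30 °C; detection: absorbance (optical density) measured at 615 nm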

[3] = doxorubicin toxicity protection in MRP-1 cells – H69AR cells, CellTiter-Glo, duplicate, MRP-1 activator project, pilot screen (AID 807;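 active means viability increase at or above a cutoff of the median across tested compounds plus 3 SD, cut at about 8.5% in these data, passing the limit was not always enough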;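 further: compound pretreatment 18-22 h then 72 h combined with doxorubicin; 0% = doxorubicin alone and 100% = vehicle without doxorubicin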); conditions: H69AR viability with doxorubicin, CellTiter-Glo luminescence; at 10 µM; stronger effect = higher value
[4] = viability of PTEN-null HCT116 cells – cell-based, HCT116 clonal line, CellTiter-Glo, pilot screen (AID 824;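 active means viability at or below 27.92% in each of two runs, the all-compound median minus 4 SD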;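 further: 0% = 20 µM Hyamine control and 100% = vehicle cell control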); conditions: HCT116 PTEN-deleted viability, 60 h, at 10 µM, stronger effect = lower value
[5] = RAM pathway blockade in budding yeast – dse1pr::URA3 reporter, 5-FOA selection, pilot screen (AID 869);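 further: 0% = DMSO wells with no growth and 100% = 10 µM 1-NA-PP1 with full growth; RAM network block rescues cells from 5-FOA so hits raise OD615 growth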; conditions: S. cerevisiae dse1pr::URA3 5-FOA growth, OD615, 2 d; at 10 µM; stronger effect = higher value; strain carries analog-sensitive mutant Cbk1 kinase
[6] = RAM signaling pathway blockade in yeast – S. cerevisiae, Pdr1DBD-CYC8 efflux-inhibited sensitized strain, primary screen (AID 1298;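 active means RAM network inhibition above 8.4% in each of two replicates, 3 SD over the compound average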;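 further: 0% = DMSO untreated cells without growth and 100% = 10 µM 1-NA-PP1 full growth; higher means more yeast growth rescued from 5-FOA killing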); conditions: S. cerevisiae cbk1-as DSE1-URA3 strain, 5-FOA growth OD615, 2 d; at 50 µM; stronger effect = higher value

CCOC(=O)c1cc2c(=O)n3ccccc3nc2n(CCOC)c1=NC(=O)c1ccncc1
inactive: growth inhibition [1] -1.34% | growth inhibition [2] -11.8% | viability increase [3] -5.7% | viability [4] 99.6% | inhibition [5] 0.96% | RAM network inhibition [6] 5.99%

O=C(O)c1ccc(N2C(=O)CC(Cc3ccccc3)C2=O)cc1 (stereo not given)
inactive: growth inhibition [1] -3.14% | growth inhibition [2] 2.02% | viability increase [3] -1.42% | viability [4] 100% | inhibition [5] -0.025% | RAM network inhibition [6] 0.72%

COc1ccc(CCNC(=O)CN(c2ccc(OC)c(OC)c2)S(C)(=O)=O)cc1OC
inactive: growth inhibition [1] -1.96% | growth inhibition [2] -7.65% | viability increase [3] 0.32% | viability [4] 106% | inhibition [5] 0.98% | RAM network inhibition [6] 1.49%

CC(C)(Oc1ccc(Cl)cc1)C(=O)Nc1ncccn1
inactive: growth inhibition [1] -5.31% | growth inhibition [2] -3.56% | viability increase [3] -2.32% | viability [4] 101% | inhibition [5] 1.61% | RAM network inhibition [6] 2.05%

O=C(CSc1nc2c(c(=O)n1-c1ccc(Cl)cc1)SCC2)N1CCCC1
inactive: growth inhibition [1] 1.32% | growth inhibition [2] 24.2% | viability increase [3] -4.23% | viability [4] 101% | inhibition [5] 1.31% | RAM network inhibition [6] 0.57%

COc1cc(NS(=O)(=O)c2ccc(NC(=O)COc3ccc(C)cc3)cc2)nc(OC)n1
inactive: growth inhibition [1] -14.3% | growth inhibition [2] -7.79% | viability increase [3] -1.12% | viability [4] 102% | inhibition [5] 1.73% | RAM network inhibition [6] 3.5%

CCS(=O)(=O)C(=C(Nc1ccc(OC)cc1)Nc1ccc(OC)cc1)S(=O)(=O)CC
inactive: growth inhibition [1] -3.28% | growth inhibition [2] 4.84% | viability increase [3] -0.19% | viability [4] 95.3% | inhibition [5] 0.04% | RAM network inhibition [6] 7.21%

O=C1CC(c2ccccc2)c2cc(O)ccc2O1 (stereo not given)
inactive: growth inhibition [1] -23.7% | growth inhibition [2] -23% | viability increase [3] 3.84% | viability [4] 69.2% | inhibition [5] 1.45% | RAM network inhibition [6] 2.58%

O=C(Nc1ccc(Cl)cc1)N(Cc1cccs1)Cc1cccs1
inactive: growth inhibition [1] -13.9% | growth inhibition [2] -21.5% | viability increase [3] -0.55% | viability [4] 64.9% | inhibition [5] 2.13% | RAM network inhibition [6] 8.73%

Cc1ccc(S(=O)(=O)N(CC(=O)N2CCOCC2)C2CCCCC2)cc1
inactive: growth inhibition [1] -7.12% | growth inhibition [2] -1.69% | viability increase [3] -2.71% | viability [4] 103% | inhibition [5] 1.29% | RAM network inhibition [6] 1.99%

COC(=O)c1ccc2[nH]c(C)c(CN3CCCC3)c(=O)c2c1
inactive: growth inhibition [1] -4.34% | growth inhibition [2] 1.2% | viability increase [3] -2.3% | viability [4] 95.3% | inhibition [5] 0.415% | RAM network inhibition [6] 1.59%

Cc1ccc(C(C)NC(=O)c2ccco2)cc1C (stereo not given)
inactive: growth inhibition [1] -7.97% | growth inhibition [2] -4.3% | viability increase [3] -3.06% | viability [4] 98.8% | inhibition [5] 0.75% | RAM network inhibition [6] -1.23%

Cc1ccc(S(=O)(=O)c2cccc(S(=O)(=O)N3CCCC3)c2)cc1S(=O)(=O)N1CCCC1
inactive: growth inhibition [1] -2.43% | growth inhibition [2] -5.35% | viability increase [3] -3.64% | viability [4] 44.4% | inhibition [5] 1.4% | RAM network inhibition [6] 2.38%

COc1ccc(OC)c2c(C)cc(N3CCCN(C)CC3)nc12
inactive: growth inhibition [1] 3.26% | growth inhibition [2] -3.9% | viability increase [3] -4.81% | viability [4] 85.9% | inhibition [5] 0.015% | RAM network inhibition [6] 0%

COC(=O)c1c(NC(=O)Cc2cccs2)sc(C)c1C
inactive: growth inhibition [1] 2.9% | growth inhibition [2] 6.72% | viability increase [3] -4.9% | viability [4] 87% | inhibition [5] 1.54% | RAM network inhibition [6] 9.13%

Fc1cccc(Cl)c1CSc1ncn[nH]1
inactive: growth inhibition [1] -4.97% | growth inhibition [2] 10.7% | viability increase [3] 0.29% | viability [4] 85.6% | inhibition [5] 0.52% | RAM network inhibition [6] 2.05%

COc1ccccc1CNC(=O)CCS(=O)(=O)c1cccs1
inactive: growth inhibition [1] -15.9% | growth inhibition [2] -3.45% | viability increase [3] -3.06% | viability [4] 103% | inhibition [5] 1.43% | RAM network inhibition [6] 0.82%

CC(C)Cn1c(SCC(=O)NC2CCCc3ccccc32)nc(O)cc1=O (stereo not given)
inactive: growth inhibition [1] -3.38% | growth inhibition [2] 9.89% | viability increase [3] -2.62% | viability [4] 97.9% | inhibition [5] 1% | RAM network inhibition [6] 2.76%

C=CCn1c(SC(CCO)C(=O)NCc2ccco2)nc2sc3c(c2c1=O)CCC3 (stereo not given)
inactive: growth inhibition [1] -8.84% | growth inhibition [2] 0.375% | viability increase [3] -5.67% | viability [4] 84.7% | inhibition [5] 1.2% | RAM network inhibition [6] 5.12%

COc1cc(C(C)=O)ccc1OC(=O)C(C)N1C(=O)c2ccccc2C1=O (stereo not given)
inactive: growth inhibition [1] -17.5% | growth inhibition [2] -5.68% | viability increase [3] -2.73% | viability [4] 93.9% | inhibition [5] 1.02% | RAM network inhibition [6] 3.8%

CC(=O)NCCOC(=O)Nc1ccncc1
inactive: growth inhibition [1] 4.58% | growth inhibition [2] -5.27% | viability increase [3] -0.91% | viability [4] 99.1% | inhibition [5] 1.32% | RAM network inhibition [6] 3.18%

O=C(CCn1nnc2ccccc21)N1CCC(O)(c2cccc(F)c2)CC1
inactive: growth inhibition [1] -3.14% | growth inhibition [2] -7.45% | viability increase [3] -2.75% | viability [4] 101% | inhibition [5] 2.4% | RAM network inhibition [6] 1.86%

CCN1CCN(c2cc(C)c3cc(NC(=O)c4ccc5c(c4)OCO5)ccc3n2)CC1
inactive: growth inhibition [1] -12.3% | growth inhibition [2] -7.6% | viability increase [3] -8.06% | viability [4] 47.2% | inhibition [5] -0.365% | RAM network inhibition [6] 3.21%

O=C(c1ccco1)c1n[nH]nc1-c1ccccc1
inactive: growth inhibition [1] -19.6% | growth inhibition [2] -5.81% | viability increase [3] -3.17% | viability [4] 102% | inhibition [5] 1.16% | RAM network inhibition [6] 1.94%

O=C1C=C(NCc2ccco2)CC(c2ccc(Cl)cc2)C1 (stereo not given)
inactive: growth inhibition [1] -7.5% | growth inhibition [2] -22.3% | viability increase [3] -2.53% | viability [4] 66.6% | inhibition [5] 1.2% | RAM network inhibition [6] 3.64%

O=C(Nc1cccc(F)c1)Nc1ccccn1
inactive: growth inhibition [1] -10.9% | growth inhibition [2] -7.43% | viability increase [3] -3.54% | viability [4] 88.1% | inhibition [5] 0.385% | RAM network inhibition [6] -0.16%

CC(C)c1cc(=O)oc2c3c4c(cc12)CCCN4CCC3
inactive: growth inhibition [1] 0.175% | growth inhibition [2] 9.32% | viability increase [3] -4.62% | viability [4] 57.8% | inhibition [5] 1.84% | RAM network inhibition [6] 3.62%

Cc1c(-c2ccco2)[n+](=O)c2c(n1[O-])CCCCC2
inactive: growth inhibition [1] -4.97% | growth inhibition [2] -4.29% | viability increase [3] -1.32% | viability [4] 105% | inhibition [5] 1.32% | RAM network inhibition [6] 8.4%

CCN1CCN(CCNC(=O)C2CCCN(Cc3nc(-c4cccc(Cl)c4)oc3C)C2)CC1 (stereo not given)
inactive: growth inhibition [1] -9.33% | growth inhibition [2] -13.1% | viability increase [3] -6.96% | viability [4] 35% | inhibition [5] -1.05% | RAM network inhibition [6] 0.71%

Cc1ccc(N(CC(=O)Nc2ccc(S(=O)(=O)N3CCOCC3)cc2)S(C)(=O)=O)cc1C
inactive: growth inhibition [1] -6.29% | growth inhibition [2] -5.42% | viability increase [3] -4.96% | viability [4] 84.2% | inhibition [5] 0.84% | RAM network inhibition [6] 2.67%

COc1ccccc1N1CCN(CC(O)COc2ccc3c(C)cc(=O)oc3c2)CC1 (stereo not given)
inactive: growth inhibition [1] -3.12% | growth inhibition [2] -9.43% | viability increase [3] -2.57% | viability [4] 92.3% | inhibition [5] 1.95% | RAM network inhibition [6] 2.88%

Cc1ccc(S(=O)(=O)N2CCN(C(=O)CCC(=O)N3CCc4ccccc43)CC2)cc1
inactive: growth inhibition [1] -2.18% | growth inhibition [2] -5.78% | viability increase [3] -1.16% | viability [4] 99.4% | inhibition [5] -0.03% | RAM network inhibition [6] 2.05%

COc1ccccc1C(=O)Nc1ccc2c(c1)OCO2
inactive: growth inhibition [1] 4.22% | growth inhibition [2] -12.9% | viability increase [3] -3.95% | viability [4] 89.2% | inhibition [5] 2.47% | RAM network inhibition [6] -1.49%

CCOc1ccccc1NC(=O)CSc1ccccc1
inactive: growth inhibition [1] -17.2% | growth inhibition [2] -2.58% | viability increase [3] -2.94% | viability [4] 85.8% | inhibition [5] 0.255% | RAM network inhibition [6] 2.06%

Cc1ccc(OCC(O)CN2CCN(c3ccccc3)CC2)cc1 (stereo not given)
inactive: growth inhibition [1] -3.02% | growth inhibition [2] -2.13% | viability increase [3] -0.7% | viability [4] 99.9% | inhibition [5] 1.23% | RAM network inhibition [6] 7.87%

CC(C)CC(NC(=O)C1CCCCC1)C(=O)NCc1ccccn1 (stereo not given)
inactive: growth inhibition [1] 1.21% | growth inhibition [2] -10.9% | viability increase [3] -4.03% | viability [4] 94.4% | inhibition [5] 1.04% | RAM network inhibition [6] -0.2%

COCCNC(=O)c1ccc2c(=O)n(CCOC)c(=O)[nH]c2c1
inactive: growth inhibition [1] -8.7% | growth inhibition [2] -15.7% | viability increase [3] -3.33% | viability [4] 91.3% | inhibition [5] 0.805% | RAM network inhibition [6] 0.78%

CC(C)CC(NC(=O)C1CCC(C)CC1)C(=O)Nc1cccnc1 (stereo not given)
inactive: growth inhibition [1] -8.21% | growth inhibition [2] -12.6% | viability increase [3] -3.68% | viability [4] 89.5% | inhibition [5] 0.035% | RAM network inhibition [6] 0.05%

O=C1c2ccccc2N2C(=O)c3ccccc3C2N1Cc1ccco1 (stereo not given)
inactive: growth inhibition [1] -9.32% | growth inhibition [2] -5.68% | viability increase [3] -4.74% | viability [4] 85.1% | inhibition [5] 3.68% | RAM network inhibition [6] 3.03%

CCNc1nc2c(c(=O)n(C)c(=O)n2C)n1Cc1ccc(Cl)cc1
inactive: growth inhibition [1] -6.92% | growth inhibition [2] -2.02% | viability increase [3] -2.02% | viability [4] 58.3% | inhibition [5] -0.48% | RAM network inhibition [6] 1.98%
